Results on 36 sequences are retold here after the array DNA melting data of Ke et al. (doi:10.1101/2024.01.08.574731).

The nature of series [1]: folding enthalpy; higher = less favourable; fluorescence melt of hairpins on a sequencing array, two-state fit. Conditions: sodium 0.088 M. Put shortly:
(§1)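 Two-state fits, bootstrapped, provided melting temperature and folding enthalpy from Cy3 fluorescence normalised to pre-quench Cy3 and to control constructs. Library hairpins with annealed Cy3 and quencher oligos were imaged on a sequenced MiSeq flow cell in 50 mM Na-HEPES pH 8.0, 25 mM NaCl, at 2.5 °C intervals up to 60 °C. Four replicates were combined with inverse-variance weighting. A 9.35 °C upward shift was applied to fitted temperatures to match UV melts.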

Series [2] is described as follows: melting temperature; fluorescence melt of hairpins on a sequencing array, two-state fit, raised by 9.35 °C to match UV melts. Particulars: sodium 0.088 M. Put shortly: as §1

GGTCTGGGAAACCAGATC (.(((((....))))).): the folding enthalpy in series [1] is -25.8 kcal/mol. Further, the Tm in series [2] came to 49.4 °C.
As to GGTCTGGGAAACCGGACC ((((.((....)).)))), the folding enthalpy in series [1] is -46.1 kcal/mol. Moreover, in series [2], the Tm stood at 58.6 °C.
Taken in the same sequence, the figures for GGTCTGTCGAAAGACACC (((..(((....)))))) were -11.4 kcal/mol and 30.5 °C.
Taken in the same sequence, the figures for GGTCTTCGAAAGAAACC (((.(((....)))))) were -18.4 kcal/mol and 32.9 °C.
Regarding GGTGAACGAAAGTTACC (((.(((....)))))), in series [1], the folding enthalpy was -23.4 kcal/mol. For the same sequence, in series [2], the Tm amounted to 40.6 °C.
Regarding GGTGAAGAAATTCACC ((((((....)))))), the folding enthalpy in series [1] is -32.5 kcal/mol. The Tm in series [2] amounted to 52.6 °C.
For GGTGACACGAAAGTGACC (((..(((....)))))) the same measures were -15.8 kcal/mol and 38.1 °C.
Taken in the same sequence, the figures for GGTGACCGAAAGGTACC (((.(((....)))))) were -21.8 kcal/mol and 49 °C.
As to GGTGACGAAAGTCAAACC ((((((....)))..))), the folding enthalpy in series [1] was -17.4 kcal/mol. Moreover, the Tm in series [2] is 46.3 °C.
Take GGTGACGAAAGTCCACC ((((((....))).))): in series [1], the folding enthalpy was -25.9 kcal/mol. For the same sequence, the Tm in series [2] was determined as 50.8 °C.
Take GGTGACGAAAGTCCCACC ((((((....)))..))): the folding enthalpy in series [1] is -12.9 kcal/mol. Further, in series [2], the Tm worked out at 43.4 °C.
In the case of GGTGACGAAAGTCGCACC ((((((....)))..))), in series [1], the folding enthalpy was -13.9 kcal/mol. The Tm in series [2] was determined as 45.6 °C.
For GGTGACGGAAACATCACC (((((.(....).))))) the same measures were -33.1 kcal/mol and 43.7 °C.
For GGTGACGGAAACGTCGTC (..((((....))))..) the same measures were -13.9 kcal/mol and 42 °C.
As for GGTGATCGAAAGATGACC (((.(((....))).))), in series [1], the folding enthalpy is -33.4 kcal/mol. In series [2], the Tm is 47.9 °C.
For GGTGCAACGAAAGTTACC (((..(((....)))))), in series [1], the folding enthalpy was -13.1 kcal/mol. In addition, the Tm in series [2] was 27.7 °C.
With GGTGCACCGAAAGGTACC (((..(((....)))))), in series [1], the folding enthalpy was -11.6 kcal/mol. Further, the Tm in series [2] is 37.6 °C.
In the case of GGTGCACGAAAGTGACC (((.(((....)))))), the folding enthalpy in series [1] is -17.4 kcal/mol. For the same sequence, the Tm in series [2] is 49 °C.
Regarding GGTGCACGAAAGTGTACC (((.(((....))).))), the folding enthalpy in series [1] is -38 kcal/mol. For the same sequence, the Tm in series [2] came out at 64.5 °C.
For GGTGCAGAAATGCACC ((((((....)))))) the same measures were -25.9 kcal/mol and 68 °C.
For GGTGCAGGAAACTGCGCC ((.((((....)))).)) the same measures were -34.3 kcal/mol and 65.3 °C.
Regarding GGTGCAGGAAACTGTGCC ((..(((....)))..)), the folding enthalpy in series [1] is -26.1 kcal/mol. Besides, in series [2], the Tm is 48.5 °C.
Consider GGTGCCCGAAAGGGTACC (((.(((....))).))), for which, in series [1], the folding enthalpy is -33.4 kcal/mol. In addition, the Tm in series [2] worked out at 68.2 °C.
Taken in the same sequence, the figures for GGTGCCGAAAGGCAACC ((((((....))).))) were -19.6 kcal/mol and 66.1 °C.
For the sequence GGTGCCGAAAGGCCAACC ((((((....)))..))), the folding enthalpy in series [1] is -12.7 kcal/mol. The Tm in series [2] was 44.1 °C.
For GGTGCCGAAAGGCGAACC ((((((....)))..))) the same measures were -15 kcal/mol and 46.9 °C.
For GGTGCCGAAAGGCGCACC ((((((....)))..))) the same measures were -11 kcal/mol and 53.2 °C.
With GGTGCCGAAAGGCGGACC ((((((....)))..))), in series [1], the folding enthalpy was -13.9 kcal/mol. In addition, the Tm in series [2] came to 45.7 °C.
As for GGTGCCGAAAGGCTAACC ((((((....)))..))), the folding enthalpy in series [1] was -15.3 kcal/mol. In series [2], the Tm was determined as 50.7 °C.
With GGTGCCGAAAGGCTACC ((((((....))).))), the folding enthalpy in series [1] was -17.2 kcal/mol. In addition, the Tm in series [2] worked out at 57.8 °C.
Taken in the same sequence, the figures for GGTGCCGCGAAAGCGACC (((..(((....)))))) were -9.79 kcal/mol and 45.6 °C.
Taken in the same sequence, the figures for GGTGCCGGAAACAGCACC (((((.(....).))))) were -46.2 kcal/mol and 53.5 °C.
Taken in the same sequence, the figures for GGTGCCGGAAACGGCATC (.(((((....))))).) were -15.1 kcal/mol and 62.4 °C.
For GGTGCGCCGAAAGGCACC (((..(((....)))))), the folding enthalpy in series [1] is -13.2 kcal/mol. Moreover, the Tm in series [2] turned out to be 51.6 °C.
Taken in the same sequence, the figures for GGTGCGGGAAACCGCGCC ((.((((....)))).)) were -31.3 kcal/mol and 68.7 °C.
For GGTGCGTCGAAAGACACC (((..(((....)))))) the same measures were -13 kcal/mol and 37.1 °C.
